Here are results for 14 compounds from ChEMBL document CHEMBL5257147 (ACS Med Chem Lett, 2023).

Series [1] concerns the target Epidermal growth factor receptor (Homo sapiens, UniProt P00533). The series can be described thus: Inhibition of wild type EGFR (unknown origin) using TK-substrate preincubated with enzyme for 30 mins followed by substrate and ATP addition for 25 mins by HTRF assay. (In general: In TR-FRET formats the signal depends on donor and acceptor labels being close together.)

The target in series [2] is Epidermal growth factor receptor (Homo sapiens, UniProt P00533, C797S/L858R). The series can be described thus: Inhibition of EGFR L858R/C797S mutant (unknown origin) using TK-substrate preincubated with enzyme for 30 mins followed by substrate and ATP addition for 20 mins by HTRF assay.
Series [3] addresses Epidermal growth factor receptor (Homo sapiens, UniProt P00533, C797S/L858R/T790M). Description: Inhibition of EGFR L858R/T790M/C797S mutant (unknown origin) using TK-substrate preincubated with enzyme for 30 mins followed by substrate and ATP addition for 10 mins by HTRF assay.
In series [4] the test system is BaF3. Description: Cytotoxicity against mouse BaF3 cells expressing EGFR L858R/C797S mutant assessed as reduction in cell viability incubated for 96 hrs by CellTiter-Glo assay. The class given is functional, cell-based. Particulars: BaF3, 96 h.
A further series relates to A-431. The series can be described thus: Cytotoxicity against human A-431 cells expressing wild type EGFR assessed as reduction in cell viability incubated for 96 hrs by CellTiter-Glo assay. The class given is functional, cell-based. The note with it: A-431, 96 h. For orientation: ATP-based viability assays read luminescence as a measure of living cells.
For series [5], the system named is BaF3. Description: Cytotoxicity against mouse BaF3 cells expressing EGFR L858R mutant assessed as reduction in cell viability incubated for 96 hrs by CellTiter-Glo assay. It counts as functional, cell-based. Particulars: BaF3, 96 h. In short, it runs like this: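 Cell viability measured by CellTiter-Glo (CTG) luminescence. A431 cells are EGFR wild-type dependent. Ba/F3 cells are made dependent on EGFR-L858R or EGFR-L858R/C797S. Readout is an EC50 for loss of viability.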

Series [6] can be described thus: Intrinsic clearance in mouse liver microsomes at 1 uM in presence of NADP measured per mg protein by LC-MS/MS analysis. The note with it: read-out: CLH. The class given is ADME, Microsome. A general note: Liver microsomes are vesicles of endoplasmic reticulum, rich in cytochrome P450 enzymes.
Series [7] deals with Epidermal growth factor receptor (Homo sapiens, UniProt P00533, L858R). The series can be described thus: Inhibition of EGFR L858R mutant (unknown origin) using TK-substrate preincubated with enzyme for 30 mins followed by substrate and ATP addition for 15 mins by HTRF assay.
The target in series [8] is Tyrosine-protein kinase Lck (Homo sapiens) (UniProt P06239). Description: Inhibition of human LCK at 200 nM by Z'-lyte assay.
The target of series [9] is Tyrosine-protein kinase Lyn (Homo sapiens) (UniProt P07948). Description: Inhibition of human LYN at 200 nM by Z'-lyte assay.
Series [10] deals with Inactive tyrosine-protein kinase PEAK1 (Homo sapiens) (UniProt Q9H792). Description: Inhibition of human PEAK1 at 200 nM by Z'-lyte assay.
In series [11] the target is Tyrosine-protein kinase ABL1 (Homo sapiens) (UniProt P00519). The series can be described thus: Inhibition of His-tagged human recombinant ABL1 expressed in insect cells at 200 nM by Z'-lyte assay. The note with it: Insect cell.
For series [12], the target named is ALK tyrosine kinase receptor (Homo sapiens) (UniProt Q9UM73). The series can be described thus: Inhibition of human ALK at 200 nM by Z'-lyte assay.
The target in series [13] is Tyrosine-protein kinase Blk (Homo sapiens) (UniProt P51451). Description: Inhibition of His-tagged human recombinant BLK expressed in insect cells at 200 nM by Z'-lyte assay. The note with it: Insect cell.
The target in series [14] is Tyrosine-protein kinase HCK (Homo sapiens) (UniProt P08631). The series can be described thus: Inhibition of GST-tagged human recombinant HCK expressed in insect cells at 200 nM by Z'-lyte assay. The note with it: Insect cell.
The target in series [15] is Platelet-derived growth factor receptor alpha (Homo sapiens) (UniProt P16234). The series can be described thus: Inhibition of GST-tagged human recombinant PDGFR-alpha (550 to 1089 residues) expressed in baculovirus expression system at 200 nM by Z'-lyte assay.
Series [16] has as its target Tyrosine-protein kinase Fyn (Homo sapiens) (UniProt P06241). Description: Inhibition of His-tagged human recombinant FYN expressed in insect cells at 200 nM by Z'-lyte assay. The note with it: Insect cell.
For series [17], the target named is Tyrosine-protein kinase Fes/Fps (Homo sapiens) (UniProt P07332). The series can be described thus: Inhibition of His-tagged human recombinant FES expressed in baculovirus expression system at 200 nM by Z'-lyte assay.
In series [18] the target is Fibroblast growth factor receptor 2 (Homo sapiens) (UniProt P21802). The series can be described thus: Inhibition of His-tagged human recombinant FGFR2 (403 to 822 residues) expressed in baculovirus expression system at 200 nM by Z'-lyte assay.
Series [19] has as its target Platelet-derived growth factor receptor beta (Homo sapiens) (UniProt P09619). Description: Inhibition of His-tagged human recombinant PDGFR-beta (558 to 1106 residues) expressed in baculovirus expression system at 200 nM by Z'-lyte assay.
Series [20] deals with Tyrosine-protein kinase TXK (Homo sapiens) (UniProt P42681). Description: Inhibition of GST-tagged human recombinant TXK (260 to 527 residues) expressed in baculovirus expression system at 200 nM by Z'-lyte assay.
Series [21] has as its target Vascular endothelial growth factor receptor 2 (Homo sapiens) (UniProt P35968). The series can be described thus: Inhibition of His-tagged human recombinant VEGFR2 (789 to 1356 residues) expressed in insect cells at 200 nM by Z'-lyte assay. The note with it: Insect cell.
Another series relates to Insect cell. Description: Inhibition of GST-tagged human recombinant VEGFR3 (800 to 1297 residues) Q890H/V1128L/H1146R mutant expressed in insect cells at 200 nM by Z'-lyte assay.
Series [22] addresses Tyrosine-protein kinase BTK (Homo sapiens) (UniProt Q06187). The series can be described thus: Inhibition of His-tagged human recombinant BTK expressed in insect cells at 200 nM by Z'-lyte assay. The note with it: Insect cell.
Series [23] deals with Epidermal growth factor receptor (Homo sapiens), P00533 [L858R,T790M]. The series can be described thus: Inhibition of EGFR L858R/T790M mutant (unknown origin) using TK-substrate preincubated with enzyme for 30 mins followed by substrate and ATP addition for 20 mins by HTRF assay. The note with it: time 50.0 min.
Series [24] has as its system BaF3. The series can be described thus: Cytotoxicity against mouse BaF3 cells expressing EGFR L858R/T790M/C797S mutant assessed as reduction in cell viability incubated for 96 hrs by CellTiter-Glo assay. The class given is functional, cell-based. Particulars: BaF3, 96 h.

Structures are written as SMILES. Activity calls are given as the source filed them. No cut-off for these calls is given here. Bounds are passed on as bounds.

Sequence of Epidermal growth factor receptor (Homo sapiens, UniProt P00533, C797S/L858R) (P00533 25-1210 C797S/L858R limits assumed): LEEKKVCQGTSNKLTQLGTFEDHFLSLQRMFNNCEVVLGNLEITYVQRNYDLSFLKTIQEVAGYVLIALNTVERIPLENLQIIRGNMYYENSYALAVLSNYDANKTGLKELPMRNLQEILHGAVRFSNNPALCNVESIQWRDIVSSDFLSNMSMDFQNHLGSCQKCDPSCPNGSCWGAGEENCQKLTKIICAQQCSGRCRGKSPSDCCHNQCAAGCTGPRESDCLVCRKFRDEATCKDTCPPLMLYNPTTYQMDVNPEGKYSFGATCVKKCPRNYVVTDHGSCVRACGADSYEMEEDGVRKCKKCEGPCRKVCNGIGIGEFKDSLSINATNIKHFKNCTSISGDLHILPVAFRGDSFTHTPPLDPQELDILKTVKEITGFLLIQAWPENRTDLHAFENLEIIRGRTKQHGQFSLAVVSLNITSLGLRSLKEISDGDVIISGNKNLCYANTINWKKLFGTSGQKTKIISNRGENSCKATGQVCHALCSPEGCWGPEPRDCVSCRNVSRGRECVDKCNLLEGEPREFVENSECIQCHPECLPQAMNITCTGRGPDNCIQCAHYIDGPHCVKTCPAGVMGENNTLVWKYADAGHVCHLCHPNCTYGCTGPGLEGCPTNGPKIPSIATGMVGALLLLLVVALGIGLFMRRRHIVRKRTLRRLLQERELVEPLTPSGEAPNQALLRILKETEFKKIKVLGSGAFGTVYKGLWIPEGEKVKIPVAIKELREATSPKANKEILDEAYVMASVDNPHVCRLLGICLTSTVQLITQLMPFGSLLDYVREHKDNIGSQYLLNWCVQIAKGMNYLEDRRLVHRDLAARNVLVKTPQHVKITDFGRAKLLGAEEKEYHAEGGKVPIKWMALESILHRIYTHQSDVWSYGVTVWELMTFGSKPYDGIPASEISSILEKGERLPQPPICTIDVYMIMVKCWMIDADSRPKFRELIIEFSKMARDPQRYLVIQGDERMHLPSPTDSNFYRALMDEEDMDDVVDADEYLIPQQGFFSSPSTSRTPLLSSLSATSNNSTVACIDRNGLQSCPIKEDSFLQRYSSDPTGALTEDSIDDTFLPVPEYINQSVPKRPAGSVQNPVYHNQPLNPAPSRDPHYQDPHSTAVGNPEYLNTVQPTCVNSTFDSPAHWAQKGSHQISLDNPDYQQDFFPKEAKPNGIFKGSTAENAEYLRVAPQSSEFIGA
Sequence of Epidermal growth factor receptor (Homo sapiens, UniProt P00533, L858R) (P00533 25-1210 L858R limits assumed): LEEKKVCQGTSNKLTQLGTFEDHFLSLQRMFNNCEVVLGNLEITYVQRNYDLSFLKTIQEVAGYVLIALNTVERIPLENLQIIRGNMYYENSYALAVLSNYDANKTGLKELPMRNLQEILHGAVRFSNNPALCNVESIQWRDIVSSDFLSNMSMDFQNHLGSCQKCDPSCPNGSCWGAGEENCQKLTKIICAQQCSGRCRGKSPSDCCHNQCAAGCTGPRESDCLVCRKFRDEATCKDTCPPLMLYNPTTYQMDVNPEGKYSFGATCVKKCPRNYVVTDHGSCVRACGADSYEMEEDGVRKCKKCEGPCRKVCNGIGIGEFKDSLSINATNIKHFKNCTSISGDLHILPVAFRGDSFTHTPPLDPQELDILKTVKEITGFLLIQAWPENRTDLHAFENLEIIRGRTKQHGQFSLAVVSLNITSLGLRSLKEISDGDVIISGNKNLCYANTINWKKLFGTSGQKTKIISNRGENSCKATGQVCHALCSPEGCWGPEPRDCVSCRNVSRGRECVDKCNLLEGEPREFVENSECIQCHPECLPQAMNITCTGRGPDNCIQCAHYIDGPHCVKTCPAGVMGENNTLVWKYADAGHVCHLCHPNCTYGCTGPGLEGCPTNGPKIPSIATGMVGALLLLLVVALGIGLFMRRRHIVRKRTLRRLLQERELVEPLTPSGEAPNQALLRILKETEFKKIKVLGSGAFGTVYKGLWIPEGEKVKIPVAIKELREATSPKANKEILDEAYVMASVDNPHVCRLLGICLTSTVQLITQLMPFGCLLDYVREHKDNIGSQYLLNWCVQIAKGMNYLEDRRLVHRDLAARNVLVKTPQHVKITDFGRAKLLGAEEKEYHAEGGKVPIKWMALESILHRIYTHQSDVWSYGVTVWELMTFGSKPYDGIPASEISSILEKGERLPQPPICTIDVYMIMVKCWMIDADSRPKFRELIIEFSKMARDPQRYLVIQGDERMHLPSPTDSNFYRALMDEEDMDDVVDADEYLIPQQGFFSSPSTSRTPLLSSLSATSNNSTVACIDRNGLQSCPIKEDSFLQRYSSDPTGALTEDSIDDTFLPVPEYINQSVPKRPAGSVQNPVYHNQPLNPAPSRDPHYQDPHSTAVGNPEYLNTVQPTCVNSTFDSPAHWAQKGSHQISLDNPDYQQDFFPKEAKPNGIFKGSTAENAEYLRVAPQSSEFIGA
Sequence of Epidermal growth factor receptor (Homo sapiens, UniProt P00533) (P00533 whole entry): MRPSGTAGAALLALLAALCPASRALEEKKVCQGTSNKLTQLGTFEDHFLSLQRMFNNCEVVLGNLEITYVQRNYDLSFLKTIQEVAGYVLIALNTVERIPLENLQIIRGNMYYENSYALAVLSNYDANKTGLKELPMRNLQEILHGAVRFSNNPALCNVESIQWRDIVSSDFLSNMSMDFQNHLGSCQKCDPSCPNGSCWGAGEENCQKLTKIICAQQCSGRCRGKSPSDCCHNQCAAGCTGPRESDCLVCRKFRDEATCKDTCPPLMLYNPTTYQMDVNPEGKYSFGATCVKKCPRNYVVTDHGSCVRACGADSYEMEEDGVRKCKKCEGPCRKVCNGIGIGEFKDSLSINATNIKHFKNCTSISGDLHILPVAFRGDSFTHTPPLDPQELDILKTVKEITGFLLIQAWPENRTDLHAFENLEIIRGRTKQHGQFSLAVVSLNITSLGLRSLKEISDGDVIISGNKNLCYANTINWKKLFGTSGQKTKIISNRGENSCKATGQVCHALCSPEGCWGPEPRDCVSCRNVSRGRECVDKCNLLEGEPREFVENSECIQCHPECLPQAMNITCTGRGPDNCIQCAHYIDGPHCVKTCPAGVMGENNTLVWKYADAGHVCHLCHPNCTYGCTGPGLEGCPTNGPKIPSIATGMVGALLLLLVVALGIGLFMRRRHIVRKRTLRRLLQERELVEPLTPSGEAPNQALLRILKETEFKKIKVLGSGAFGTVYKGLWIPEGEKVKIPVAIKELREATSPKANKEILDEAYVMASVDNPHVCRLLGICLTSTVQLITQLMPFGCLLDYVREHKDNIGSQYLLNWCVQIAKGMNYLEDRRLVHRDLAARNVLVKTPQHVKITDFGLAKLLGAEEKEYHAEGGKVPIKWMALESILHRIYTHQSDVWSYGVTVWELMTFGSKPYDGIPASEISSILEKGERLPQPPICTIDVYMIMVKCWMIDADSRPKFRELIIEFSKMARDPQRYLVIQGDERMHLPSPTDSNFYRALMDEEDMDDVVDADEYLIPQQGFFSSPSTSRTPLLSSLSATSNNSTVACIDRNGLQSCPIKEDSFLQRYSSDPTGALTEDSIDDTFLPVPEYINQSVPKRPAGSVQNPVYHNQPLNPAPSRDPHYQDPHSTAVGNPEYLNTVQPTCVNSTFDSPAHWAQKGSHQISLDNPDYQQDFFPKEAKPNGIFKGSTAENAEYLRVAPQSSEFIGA
Sequence of Epidermal growth factor receptor (Homo sapiens, UniProt P00533, C797S/L858R/T790M) (P00533 25-1210 T790M/C797S/L858R limits assumed): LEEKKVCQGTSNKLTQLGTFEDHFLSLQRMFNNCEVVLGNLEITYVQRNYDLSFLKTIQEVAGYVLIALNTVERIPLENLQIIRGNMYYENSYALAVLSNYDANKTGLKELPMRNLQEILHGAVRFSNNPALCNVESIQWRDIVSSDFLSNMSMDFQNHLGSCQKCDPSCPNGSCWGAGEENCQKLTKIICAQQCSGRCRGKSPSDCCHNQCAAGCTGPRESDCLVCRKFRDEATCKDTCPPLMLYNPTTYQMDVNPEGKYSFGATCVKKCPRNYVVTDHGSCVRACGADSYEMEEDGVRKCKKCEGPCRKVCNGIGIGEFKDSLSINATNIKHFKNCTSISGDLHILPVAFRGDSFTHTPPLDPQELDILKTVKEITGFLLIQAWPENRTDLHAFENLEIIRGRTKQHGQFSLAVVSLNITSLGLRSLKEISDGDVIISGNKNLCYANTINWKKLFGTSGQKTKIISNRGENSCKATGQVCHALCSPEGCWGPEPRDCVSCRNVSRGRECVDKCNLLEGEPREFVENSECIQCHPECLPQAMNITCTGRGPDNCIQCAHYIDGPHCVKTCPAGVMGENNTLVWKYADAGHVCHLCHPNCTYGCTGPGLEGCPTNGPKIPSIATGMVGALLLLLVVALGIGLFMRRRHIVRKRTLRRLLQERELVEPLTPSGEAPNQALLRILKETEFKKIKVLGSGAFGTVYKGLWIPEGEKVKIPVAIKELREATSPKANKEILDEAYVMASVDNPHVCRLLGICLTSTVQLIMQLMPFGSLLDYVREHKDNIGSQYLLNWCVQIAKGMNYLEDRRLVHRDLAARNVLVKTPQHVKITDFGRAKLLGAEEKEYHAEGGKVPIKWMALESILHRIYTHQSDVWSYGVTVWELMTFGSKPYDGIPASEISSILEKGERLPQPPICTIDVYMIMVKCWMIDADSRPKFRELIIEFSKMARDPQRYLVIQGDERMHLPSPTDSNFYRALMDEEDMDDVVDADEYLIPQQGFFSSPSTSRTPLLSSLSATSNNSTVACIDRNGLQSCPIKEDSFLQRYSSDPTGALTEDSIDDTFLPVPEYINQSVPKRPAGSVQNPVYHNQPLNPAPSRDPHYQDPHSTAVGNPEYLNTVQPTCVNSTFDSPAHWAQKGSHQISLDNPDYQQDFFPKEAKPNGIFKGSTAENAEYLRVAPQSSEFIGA

By IC50 is commonly meant the concentration at which inhibition is half-maximal. Higher therefore signals weaker potency. Usually EC50 stands for the concentration at which the effect is half-maximal. Regarding `COc1cc(N2CCN(C)CC2)ccc1Nc1ncc(C(=O)Oc2ccccc2)c(-c2cn(C)c3ccccc23)n1`, the IC50 in [1] is 0.053 nM; in [2], 0.064 nM; in series [3], 8.8 nM. For the same compound, the EC50 amounted to 94 nM in the series with BaF3 [4] and 2610 nM in the series on A-431.

Regarding `C=CC(=O)Nc1cc(Nc2nccc(-c3cn(C)c4ccccc34)n2)c(OC)cc1N(C)CCN(C)C` [OSIMERTINIB], the EC50 in the series with BaF3 [5] came to 6 nM; with BaF3 [4] it was 2960 nM; in the series with A-431 it was […]. Further, the microsomal CLint at 1 µM in series [6] amounted to 81 µL/min/mg.

In the case of `COc1cc(N2CCC(N3CCN(C)CC3)CC2)ccc1Nc1ncc(Cl)c(Nc2ccccc2P(C)(C)=O)n1` [BRIGATINIB], the EC50 in the series on BaF3 [4] worked out at 295 nM; in the series with A-431, 936 nM.

On to `COc1cc(N2CCN(C)CC2)ccc1Nc1ncc(C(=O)Oc2ccc(F)cc2)c(-c2cn(C)c3ccccc23)n1`, for which the EC50 stood at 227 nM in the series on BaF3 [4] and 1410 nM with A-431.

Regarding `COc1cc(N2CCC(N(C)C)CC2)ccc1Nc1ncc(C(=O)OC(C)C)c(-c2cn(C)c3ccccc23)n1`, the values for the IC50 in series [1], in series [2] and in series [3] were 0.4 nM, 0.42 nM and 19 nM, respectively. The results for the EC50 in the series on BaF3 [4] and in the series with A-431 were 202 nM and 3670 nM, respectively.

On to `COc1cc(N2CCN(C)CC2)ccc1Nc1nccc(-c2cn(C)c3ccccc23)n1`, for which the figures for the IC50 in [1], in series [7] and in series [2] were 34 nM, 5.4 nM and 125 nM, respectively. In addition, the values for the EC50 with BaF3 [5] and in the series on BaF3 [4] were 3630 nM and 2060 nM, respectively.

As for `COc1cc(N2CCC(N)CC2)ccc1Nc1ncc(C(=O)OC(C)C)c(-c2cn(C)c3ccccc23)n1`, the IC50 in [1] is 0.35 nM; in series [2], 0.56 nM; in series [3], 12 nM. Moreover, the concentration for a half-maximal effect (EC50) stood at 354 nM in the series with BaF3 [4] and 4020 nM in the series on A-431.

Take `COc1cc(N2CCN(C)CC2)ccc1Nc1ncc(C(=O)OC(C)C)c(-c2cn(C)c3ccccc23)n1`: the EC50 with BaF3 [5] turned out to be 605 nM; in the series on BaF3 [4], 615 nM; with A-431, 7960 nM.

By inhibition is commonly meant the drop in the measured response relative to a control, in per cent. On to `COc1cc(N2CCC(N(C)C)CC2)ccc1Nc1ncc(C(=O)OC(C)C)c(-c2c[nH]c3ccccc23)n1`, for which the inhibition in series [8], in series [9], in [10], in [11], in [12] and in series [13] was above 40% each time. Besides, the inhibition in series [14] is above 40%. Also, the IC50 in series [1] was determined as 0.16 nM; in series [2], 0.32 nM; in series [3], 15 nM. Moreover, the EC50 with BaF3 [4] was determined as 111 nM; in the series on A-431, 3890 nM. In addition, in series [6], the microsomal CLint at 1 µM amounted to 49 µL/min/mg.

Take `CCOC(=O)c1cnc(Nc2ccc(N3CCN(C)CC3)cc2OC)nc1-c1cn(C)c2ccccc12`: the IC50 was 5.2 nM in series [1], 0.68 nM in series [7] and 17 nM in [2]. Further, the EC50 in the series on BaF3 [5] was 1900 nM; in the series on BaF3 [4], 1880 nM.

With `COc1cc(N2CCC(N(C)C)CC2)ccc1Nc1ncc(C(=O)OC(C)C)c(-c2cn(C(C)=O)c3ccccc23)n1`, the IC50 is 0.86 nM in [1], 3 nM in [2] and 78 nM in series [3]. Also, the EC50 with BaF3 [4] stood at 220 nM; in the series on A-431 it was 3920 nM.

Take `COc1cc(N2CCC(N(C)C)CC2)ccc1Nc1ncc(C(=O)Oc2ccccc2)c(-c2c[nH]c3ccccc23)n1`: the inhibition in series [15], in series [16], in [17], in series [18], in [19] and in series [20] was above 40% in each case. Further, the inhibition (in series [21]; with Insect cell) was above 40% each time. Moreover, the results for the IC50 in series [1], in [2] and in series [3] were 0.008 nM, 0.02 nM and 0.64 nM, respectively. The EC50 amounted to 7.1 nM in the series with BaF3 [4], 1840 nM with A-431 and 470 nM in the series on BaF3 [24]. Moreover, the microsomal CLint at 1 µM in series [6] worked out at 55 µL/min/mg. Further, the inhibition entry in series [22] and in series [23] was “Active” in each case.

On to `C=CC(=O)Nc1cc(Nc2ncc(C(=O)OC(C)C)c(-c3cn(C)c4ccccc34)n2)c(OC)cc1N(C)CCN(C)C` [MOBOCERTINIB], for which the IC50 stood at 0.025 nM in series [1], 0.01 nM in series [7], 25 nM in [2] and 364 nM in series [3]. In addition, the EC50 came to 1.1 nM in the series with BaF3 [5], 2710 nM in the series on BaF3 [4] and 1680 nM with A-431. In [6], the microsomal CLint at 1 µM was determined as 149 µL/min/mg.

Turning to `COC(=O)c1cnc(Nc2ccc(N3CCN(C)CC3)cc2OC)nc1-c1cn(C)c2ccccc12`, the figures for the IC50 in series [1], in [7] and in series [2] were 23 nM, 3.4 nM and 73 nM, respectively. Besides, the EC50 was 3340 nM in the series with BaF3 [5] and 3750 nM with BaF3 [4].
